What all share (format): functional
For one test, the system named is Mus musculus. The test is described as follows: Antinociceptive activity in po dosed Swiss albino mouse assessed as reduction in number of acetic acid-induced writhing counted 5 mins after acetic acid challenge counted for 10 mins. Particulars: read-out: MED. In outline:
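Male Swiss albino mice (23-25 g) dosed orally, then given 0.6% acetic acid (10 mL/kg) ip. Stretching movements counted for 10 min, starting 5 min after the acetic acid. Control group received CMC. At least 7 mice/group; mean ± SEM, ANOVA with Fisher's PLSD.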
In general terms: An intraperitoneal irritant provokes the stretching counted in writhing tests.

In test [1] the test system is Rattus norvegicus. The test is described as follows: Antiinflammatory activity in Sprague-Dawley/Wistar rat assessed as decrease in carrageenan-induced paw edema at 3 mg/kg, po administered 3 hrs 30 mins after carrageenan-challenge measured after 60 mins (reference value: 2.48 +/- 0.06 mL). (In general: In the carrageenan paw model, swelling and tenderness develop within hours.)

For test [2], the system named is Rattus norvegicus. The test is described as follows: Antiinflammatory activity in Sprague-Dawley/Wistar rat assessed as decrease in carrageenan-induced paw edema at 10 mg/kg, po administered 3 hrs 30 mins after carrageenan-challenge measured after 60 mins (reference value: 2.48 +/- 0.06 mL).
Test [3] concerns Rattus norvegicus. The test is described as follows: Antiinflammatory activity in Sprague-Dawley/Wistar rat assessed as decrease in carrageenan-induced hyperalgesia at 3 mg/kg, po administered 4 hrs after carrageenan-challenge measured after 120 mins (reference value: 31.4 +/- 3.7 g).
Test [4] has as its system Rattus norvegicus. The test is described as follows: Antiinflammatory activity in Sprague-Dawley/Wistar rat assessed as decrease in carrageenan-induced hyperalgesia at 3 mg/kg, po administered 4 hrs after carrageenan-challenge measured after 60 mins (reference value: 33.9 +/- 3.7 g).
The subject of test [5] is Rattus norvegicus. The test is described as follows: Antiinflammatory activity in Sprague-Dawley/Wistar rat assessed as decrease in carrageenan-induced hyperalgesia at 3 mg/kg, po administered 4 hrs after carrageenan-challenge measured after 30 mins (reference value: 34.8 +/- 3.0 g).
Test [6] relates to Rattus norvegicus. Put plainly: Antiinflammatory activity in Sprague-Dawley/Wistar rat assessed as decrease in carrageenan-induced hyperalgesia at 10 mg/kg, po administered 4 hrs after carrageenan-challenge measured after 120 mins (reference value: 31.4 +/- 3.7 g).
In test [7] the test system is Rattus norvegicus. The test is described as follows: Antiinflammatory activity in Sprague-Dawley/Wistar rat assessed as decrease in carrageenan-induced hyperalgesia at 10 mg/kg, po administered 4 hrs after carrageenan-challenge measured after 60 mins (reference value: 33.9 +/- 3.7 g).
Test [8] has as its system Rattus norvegicus. Put plainly: Antiinflammatory activity in Sprague-Dawley/Wistar rat assessed as decrease in carrageenan-induced hyperalgesia at 10 mg/kg, po administered 4 hrs after carrageenan-challenge measured after 30 mins (reference value: 34.8 +/- 3.0 g).

As to `Cc1ccc(-c2cc(C(F)(F)F)nn2-c2ccc(S(N)(=O)=O)cc2)cc1` [CELECOXIB], the minimal effective dose with Mus musculus was found to be 3 mg/kg. The Activity stood at 2.35 mL in the test on Rattus norvegicus [1]; 1.45 mL in the test on Rattus norvegicus [2]; 40.7 g in the test with Rattus norvegicus [3]; 41.6 g in the test on Rattus norvegicus [4]; 44.3 g in the test on Rattus norvegicus [5]; 39.8 g with Rattus norvegicus [6]. Also, the Activity in the test with Rattus norvegicus [7] was 48.3 g; in the test with Rattus norvegicus [8], 52.9 g.

For the origin of these results see ChEMBL document CHEMBL2331234, “Novel analgesic/anti-inflammatory agents: 1,5-diarylpyrrole nitrooxyalkyl ethers and related compounds as cyclooxygenase-2 inhibiting nitric oxide donors” (J Med Chem, 2013).
